Assay outcomes deposited in PubChem BioAssay by several laboratories.
In the library only some 2.4% were active in any assay of this set; here they are far more common.
NRP1-CendR mod: modulators of CendR peptide binding to human neuropilin-1; O14786; FAM-RPARPAR peptide binding to NRP-1, fluorescence polarization; inhibition, % at 25 µM; actives 0.85% (n = 360,000); AID 602438;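 active = inhibition or corrected inhibition above about 18%, plus a signal ratio from 0.5 to 1.5, limit read from the data, passing the limit was not always enough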
SENP1 inh: SENP1 (human) catalytic domain inhibition | Q9P0U3 | recombinant SENP1 catalytic domain, CyPet-SUMO1-YPet FRET cleavage | inhibition, % at 10 µM | actives 0.21% (n = 360,000) | AID 624204;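 active = inhibition at least 30% at 10 µM, raw YFP signal under a set limit, fluorescence ratio 0.5 to 1.5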;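 also: 0% = enzyme with DMSO and 100% = no enzyme wells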
Target sequence (Q9P0U3 419-644 limits assumed): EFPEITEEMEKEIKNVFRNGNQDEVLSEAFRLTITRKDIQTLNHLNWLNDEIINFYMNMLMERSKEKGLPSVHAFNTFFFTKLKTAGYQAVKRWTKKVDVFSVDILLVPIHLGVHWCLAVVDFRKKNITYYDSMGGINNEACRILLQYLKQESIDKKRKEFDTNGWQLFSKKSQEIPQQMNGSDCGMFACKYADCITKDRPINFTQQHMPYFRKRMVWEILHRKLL
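material = recombinant human SENP1 catalytic domain, His6-tagged | quantity = 20 pM enzyme | reagent = 25 nM SUMO1 FRET substrate | compound dosing = 10 µM single point, 0.5% DMSO | timing = 50 min enzyme reaction, room temperature, light-protected | detection = FRET, CFP and YFP emission | control set = no-enzyme low, enzyme-DMSO high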
Myeloid diff MLP: myeloid differentiation induction | actives 1% (n = 360,000) | calls only at 10 µM | ER-HoxA9 myeloid progenitors, lysozyme-GFP differentiation, flow cytometry;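 active = normalized GFP-positive differentiation at or above the plate's own cutoff, the solvent-only control mean plus 3 SD; inconclusive = no clear call, values can overlap the other calls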;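 also: cells exposed to compound for four days before flow analysis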
MIN6 prolif: inducers of beta-cell replication in MIN6 cells | AID 2380 | proliferation, % at 10 µM | MIN6 cells proliferation, ATPlite luminescence, 48 h; cells starved in 0.2% serum; 100% = growth in 10% serum | actives 0.29% (n = 330,000);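 active = compounds whose signal lies at least 3.5 SD above the mean of all wells on their plate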;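 also: 0% = DMSO-treated cells in low-serum medium and 100% = 10% serum control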
MT1-MMP act inh: inhibitors of human MT1-MMP activation | GFP/RFP ratio change, % at 20 µM | P50281 | HT1080 RFP-PRO-GFP cells, GFP/RFP ratio fluorescence, overnight; percent of plate control window, DMSO zero | actives 0.061% (n = 360,000);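 active = GFP/RFP ratio change of at least 30% with cell ATP level not reduced by more than half and red fluorescence within 50% of control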
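system = RFP-PRO-GFP reporter HT1080 cells | dosing = 20 µM single dose, 1% DMSO | timing = overnight cell settling, then overnight compound exposure, 37 °C, 5% CO2 | read-out basis = GFP/RFP fluorescence ratio | controls = DMSO and RFP-L50D-GFP cell wells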
DAGLB inh: diacylglycerol lipase beta (human) inhibition. inhibition, % at 5.17 µM. Q8NCG7. HEK293T DAGLB membrane lysate, EnzChek fluorogenic substrate. actives 0.059% (n = 340,000). AID 504411; in the data active = inhibition above about 34%;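 also: 0% = enzyme with vehicle and 100% = wells lacking enzyme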
SENP1 inh conf: confirmation of human SENP1 SUMO protease inhibitors; shares compounds with SENP1 inh; actives 34% (n = 520); recombinant SENP1, CyPet-SUMO1-YPet FRET cleavage; inhibition, % at 10 µM; in the data active = inhibition mostly above about 35%, no sharp cut-off; inactive = mostly below about 32%;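 also: 0% = enzyme with DMSO and 100% = no enzyme control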
SENP1 kinetic: confirmation of human SENP1 SUMO protease inhibitors, kinetic; shares compounds with SENP1 inh; recombinant SENP1, CyPet-SUMO1-YPet FRET kinetic cleavage; inhibition, % at 10 µM; actives 26% (n = 520); AID 651690; in the data active = inhibition mostly above about 32%, no sharp cut-off; inactive = mostly below about 29%;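 also: 0% = DMSO with enzyme and 100% = no enzyme substrate only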
* marks the source's active call; other numbers are inactive results; i = inactive; ? = inconclusive; · = not tested or not shown; + = active, no number.

SMILES	NRP1-CendR mod	SENP1 inh	Myeloid diff MLP	MIN6 prolif	MT1-MMP act inh	DAGLB inh	SENP1 inh conf	SENP1 kinetic
COc1ccccc1NC(=O)c1cc2n(n1)C(C(F)(F)F)CC(c1ccc3c(c1)OCO3)N2 (stereo unspecified)	2	38*	i	-6	-11	-5	31	23
COc1cc(/C=C2/SC(=S)N(C)C2=O)ccc1OC(=O)c1ccco1	-28	34*	i	-4	-17	-1	32	27
COC(=O)CSc1nc2cc(C)ccc2cc1C#N	-1	62*	i	-2	-41	-3	15	22
O=C(Cn1cnc2c(OCc3ccccc3)ncnc21)NCC1CCCO1 (stereo unspecified)	-14	2	i	-2	1	-1	·	·
Cc1noc(/C=C/N(C)C)c1S(=O)(=O)N1CCC(C(=O)NC(C)(C)C)CC1	7	1	i	-1	2	2	·	·
N#CCSc1ccccc1NC(=O)COc1ccc(-c2nnco2)cc1	-32	34*	+	0	-52	-3	3	10
COc1cc(S(=O)(=O)Nc2ccc3c(c2)C(=O)N(C)C3=O)ccc1NC(C)=O	11	54*	i	-3	-34	-3	41*	43*
Cc1ccccc1C[n+]1cccc2ccccc21	9	34*	?	2	-5	0	6	3
C/C(=N\NS(=O)(=O)c1ccc(Cl)c([N+](=O)[O-])c1)c1cc2ccccc2o1	-10	2	i	-5	-3	0	·	·
COc1ccc(NC(=O)c2cc3ccc(O)cc3o/c2=N\O)cc1	2	-28	i	-5	1	-3	·	·
Cc1cc(NC(=O)CO/N=C/c2ccc3c(c2)OCO3)ccc1Br	5	-1	i	-1	-2	-4	·	·
COc1ccc2c(C)cc(SCC(=O)N3CCOCC3)nc2c1	-104	67*	i	1	-128	-1	50*	36*
CCOc1ccc(NC(=O)CN(C)C(=O)c2cc(S(=O)(=O)N3CCCCC3)ccc2Cl)cc1OCC	-2	2	i	3	2	-1	·	·
Cc1ccc(C(=O)N2CCCC(CCC(=O)NCc3ccc(F)c(F)c3)C2)cn1 (stereo unspecified)	6	0	?	-2	5	1	·	·
Cc1cccc(-n2ncc3c(=O)[nH]c(SCC(=O)NCCC4=CCCCC4)nc32)c1	3	4	i	-4	-5	0	·	·
Cc1cccc(/C=N/n2c(-c3ccccc3)n[nH]c2=S)c1O	9	31*	i	-3	-1	-2	-6	13
CCCCC(=O)OCC(=O)C1(O)Cc2c(O)c3c(c(O)c2C(OC2CC(NC(=O)C(F)(F)F)C(O)C(C)O2)C1)C(=O)c1c(OC)cccc1C3=O (stereo unspecified)	145	95*	·	·	-19	27	27	12
COc1ccc2c(-c3ccccc3)cc(SCC(N)=O)nc2c1	-120	30*	+	-2	-31	-1	14	17
CCOC(=O)c1sc2nc(C)nc(NCc3ccc(F)cc3)c2c1C	3	36*	i	-4	0	-5	-19	18
Nc1c2c(nc3ccc(Br)cc13)N(Cc1ccccc1)CC2	-29	59*	i	3	-7	0	13	9
COCC(C)NCc1ccccc1C (stereo unspecified)	3	3	i	0	-2	-1	·	·
Oc1ccc(Br)cc1/C=N/n1c(-c2ccccc2)n[nH]c1=S	-10	-28	i	1	5	4	·	·
COc1ccccc1N1CCN(c2ncnc3n[nH]c(Br)c23)CC1	-17	-2	i	·	-3	·	·	·
N#C/C(=C\c1cc2ccccc2nc1N1CCCCC1)C(N)=O	-34	43*	i	·	-10	6	36*	22
Cc1cc(NC(=O)C(C)SCC(=O)Nc2ccc(Br)cc2Br)no1 (stereo unspecified)	7	1	i	-1	-1	-1	·	·
SMILES	NRP1-CendR mod	SENP1 inh	Myeloid diff MLP	MIN6 prolif	MT1-MMP act inh	DAGLB inh	SENP1 inh conf	SENP1 kinetic
Cc1cccc(C(=O)NN2C(=O)C3C(c4ccccc4)C=CC(c4ccccc4)C3C2=O)c1 (stereo unspecified)	-1	64*	i	1	-4	-1	13	7
Cc1ccc(-n2nnnc2CNC(=O)C(=O)c2c[nH]c3ccccc23)cc1C	-1	0	i	·	2	-1	·	·
O=c1[nH]ccc2c(O)cccc12	4	-2	i	0	1	-1	·	·
NS(=O)(=O)c1ccc(N2N=C(c3ccccc3)CC2c2ccccc2Br)cc1 (stereo unspecified)	-6	-49	i	·	0	2	·	·
N/C(=N\OC(=O)c1csnn1)c1ccc(C(F)(F)F)cc1	9	-5	i	0	7	-2	·	·
COc1ccc(NS(=O)(=O)c2cc(-c3cnc(C4CC4)o3)ccc2C)cc1	0	5	?	-6	-8	-2	·	·
Cc1c(N2C(=O)/C(=C/c3ccc(N(C)C)cc3)N(C)C2=S)c(=O)n(-c2ccccc2)n1C	-267	67*	i	·	-78	6	55*	38*
Cc1nc(SCC(=O)NC(=O)NCc2ccccc2)nc(C)c1C	8	0	i	-1	2	0	·	·
COc1cc(/C=N/n2c(SC)nnc(C(C)(C)C)c2=O)ccc1O	-4	52*	i	1	6	-3	12	8
O=C(Cc1ccccc1)NCCC1=CCCCC1	4	1	i	1	3	0	·	·
COCCCNC(=O)CN1CCN(Cc2ccc(Cl)cc2)C1=O	0	2	i	-2	2	0	·	·
Cc1ccccc1NC(=O)COc1coc(CN2CCN(c3ccccc3)CC2)cc1=O	-1	1	i	-2	-1	1	·	·
CCC(=O)Nc1ccc(C2C(=O)c3ccccc3C2=O)cc1	0	0	i	-7	-1	3	·	·
O=C1C=C(Nc2ccc(Cl)cc2)C(=O)N1c1ccc(Cl)cc1	-5	34*	i	2	2	-2	38*	37*
COC(=O)C1=CC(C(=O)c2cccs2)=NN(c2ccc(OC)cc2)C1C(=O)OC (stereo unspecified)	-51	61*	i	-5	5	22	60*	39*
CCOc1cnc(-c2ccc(Cl)cc2)o1	-8	0	i	0	8	-5	·	·
CN(C)S(=O)(=O)c1ccc(NC(=O)C2CCCN(C(=O)c3ccc(Cl)cc3)C2)cc1 (stereo unspecified)	-6	0	i	0	1	1	·	·
